# Bioassay records as filed in PubChem BioAssay.
# In the library only some 3.3% were active in any assay of this set; here they are far more common.
# rCAG binder – r(CAG) repeat RNA binding | TO-PRO-1 dye displacement fluorescence | inhibition, % at 3 µM | 370,000 tested, 1.3% active;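 active = inhibition above the plate cutoff, the mean of all test compounds on that plate plus 3 SD, cut at about 35% in these data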;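 note: 0% = DMSO alone and 100% = 100 µM mitoxantrone as full dye displacement; higher means more dye released from RNA so lower well fluorescence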
# ABHD4 inh – inhibits mouse alpha/beta hydrolase domain 4 | purified mABHD4, FP-Rh probe fluorescence polarization | 370,000 tested, 0.54% active | inhibition, % at 8.92 µM | AID 720543;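 active = inhibition exceeding the mean over every tested compound plus 3 SD, cut at about 30% in these data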;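 note: 0% = plate median of compound wells and 100% = S159A mutant with DMSO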
#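 System: mouse ABHD4 enzyme, wild type / Medium: HEPES pH 7.0, NaCl, Pluronic buffer / Reagent: FP-Rh activity-based fluorescent probe / Control set: S159A mutant high control, sample median low control / Detection: fluorescence polarization with parallel and perpendicular emission, 525/598 nm / Schedule: 45 min + 60 min at 25 °C / Compound dosing: 8.92 µM, single dose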
# SIAE primary – human SIAE inhibition, primary screen. AID 1053197. inhibition, % at 9.66 µM. 370,000 tested, 0.69% active. Q9HAT2. SIAE FP-Rh probe binding, fluorescence polarization;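 active = inhibition above a cutoff: mean of compounds within the control limits plus 3 SD of those, cut at about 17% in these data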;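 note: 0% = plate median of compound wells and 100% = probe without SIAE protein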
# Target sequence (Q9HAT2 whole entry, looked up): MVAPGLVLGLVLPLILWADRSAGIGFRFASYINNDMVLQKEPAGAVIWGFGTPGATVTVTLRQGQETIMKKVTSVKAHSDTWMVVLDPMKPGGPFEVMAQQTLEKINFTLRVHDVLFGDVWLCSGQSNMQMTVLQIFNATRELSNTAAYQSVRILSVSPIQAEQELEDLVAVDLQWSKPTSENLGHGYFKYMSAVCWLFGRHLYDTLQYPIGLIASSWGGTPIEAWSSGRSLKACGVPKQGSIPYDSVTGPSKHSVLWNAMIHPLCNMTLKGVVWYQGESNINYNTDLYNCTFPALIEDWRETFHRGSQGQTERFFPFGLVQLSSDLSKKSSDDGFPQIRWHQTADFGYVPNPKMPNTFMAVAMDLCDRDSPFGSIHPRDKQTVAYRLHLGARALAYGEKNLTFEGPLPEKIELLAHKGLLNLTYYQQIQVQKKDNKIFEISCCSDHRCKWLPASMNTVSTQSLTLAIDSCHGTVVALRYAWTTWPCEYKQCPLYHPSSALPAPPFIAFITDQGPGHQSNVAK
# TCR-CD3 inh – human TCR-CD3 binding inhibition; TAMRA-labeled TCR probe fluorescence, biochemical; inhibition, % at 9.4 µM; 360,000 tested, 0.37% active; in the data active = inhibition above about 19%;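 note: recombinant mutant TCR 2C K166C tagged with TAMRA read by polarization; 0% = receptor in buffer alone and 100% = receptor with positive control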
# PRMT1 FP inh – blocks human protein arginine methyltransferase 1 | 370,000 tested, 1.3% active | inhibition, % at 2.79 µM | recombinant PRMT1, activity-based probe fluorescence polarization | Q99873;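 active = inhibition above about 21% made by adding two undisclosed values, limit read from the data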
# mABHD4 conf – ABHD4 (mouse) inhibition, FP confirmation | shares compounds with ABHD4 inh | purified mABHD4, FP-Rh probe fluorescence polarization | inhibition, % at 8.92 µM | 1,800 tested, 55% active;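 active = mean inhibition across replicates above the hit cutoff set in the primary screen, cut at about 30% in these data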;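 note: 0% = wild-type ABHD4 with DMSO and 100% = catalytically dead S159A mutant with DMSO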
# Active calls of the source: *; · = no result given.
SMILES,rCAG binder,ABHD4 inh,SIAE primary,TCR-CD3 inh,PRMT1 FP inh,mABHD4 conf
CNc1ccc(Br)cc(C(=O)/C=C/c2ccc3c(c2)OCO3)c1=O,33,40*,11,18,25*,44*
CCc1nnc(NS(=O)(=O)c2ccc(NC(=O)c3ccccc3O)cc2)s1,14,0,1,-3,-7,·
O=C(NCCO)[C@H](Cc1ccccc1)NC1(C(=O)NCCc2c[nH]c3ccccc23)CCCCC1,·,0,3,·,-2,·
NC(=S)NN=Cc1cc(-c2cccc(N)c2)ccn1,6,44*,0,0,6,58*
COc1ccc2[nH]c3c(N4CCN(Cc5ccc6c(c5)OCO6)CC4)ncnc3c2c1,1,5,3,-5,4,·
C=CCN(Cc1ccc2c(c1)OCO2)C(C#Cc1ccccc1)c1ccccc1C(F)(F)F (stereo unspecified),1,-4,6,·,-3,·
CCCCNC(=O)C[C@H]1C[C@@]2(C(=O)OC)C(=C[C@H](C(C)C)O[C@@H]2C2CC2)N(Cc2ccco2)C1=O,-1,0,2,·,0,·
COc1ccc(-c2nnc(CSc3nc4ccccc4c(=O)n3CC(C)C)o2)cc1OC,-1,31*,-11,1,3,28
Nn1c(SCC(=O)Nc2ccc(S(=O)(=O)Nc3nccs3)cc2)nnc1-c1ccco1,10,5,2,·,-1,·
COc1cccc(-c2nc(NCC3CCCO3)c3ccccc3n2)c1O (stereo unspecified),11,33*,9,-2,0,34*
COc1cc(OC)cc(C(=O)Nc2nc3ccccc3[nH]2)c1,2,36*,1,4,-5,31*
CN1C(=O)CC(Sc2ccccc2C(=O)O)C1=O (stereo unspecified),-3,-6,-4,-1,7,·
COc1ccc(Cn2cc(CN3[C@H](CC(C)C)COc4cc(Br)ccc4S3(=O)=O)nn2)cc1,4,-3,1,·,-5,·
O=C(O)c1ccc(N2CCN(C(c3ccccc3)c3ccccc3)CC2)c([N+](=O)[O-])c1,26,32*,-2,-4,4,47*
O=C(NNc1ccccn1)C(=O)NNS(=O)(=O)c1ccc(Cl)cc1,0,58*,-2,2,-1,55*
CCCOc1ccc(N2C(=O)CC(NCCNc3ccc(S(=O)(=O)CC)cc3)C2=O)cc1 (stereo unspecified),6,1,-9,6,7,·
CC(C)(c1ccccc1)c1ccc(OCC(O)CNC2CCN(Cc3ccccc3)CC2)cc1 (stereo unspecified),-2,32*,-1,2,-2,36*
COc1cccc([C@@H]2CC=C(C(=O)O)[C@H](c3ccc(Br)cc3)N2S(=O)(=O)c2ccc(C)cc2)c1,23,7,16,2,-1,·
COc1ccc(Nc2ccc(C(=O)O)cc2[N+](=O)[O-])cc1,5,49*,-2,-8,4,43*
COc1ccc(NC(=O)CSc2nnc(-c3ccccc3C)n2N)cc1OC,-1,0,3,-4,1,·
COc1ccc(-c2nc(N/N=C(\C)c3ccc(O)cc3)c3ccccc3n2)cc1,8,32*,0,-8,7,0
O=S1(=O)c2ccc(N3CCN(Cc4ccccc4F)CC3)cc2Oc2ccccc2CN1Cc1cn(Cc2ccccc2C(F)(F)F)nn1,12,3,-1,·,4,·
CC1(C(=O)NNC(=O)c2cccc([N+](=O)[O-])c2)CC1Br (stereo unspecified),3,-5,4,-5,1,·
O=C(NCc1ccccn1)C1Nc2ccc(C(F)(F)F)cc2C2C=CCC12 (stereo unspecified),28,32*,16,-6,10,4
CCCCn1c(C)cc2cc(O)ccc21,5,31*,13,1,3,7
SMILES,rCAG binder,ABHD4 inh,SIAE primary,TCR-CD3 inh,PRMT1 FP inh,mABHD4 conf
O=C1C(NS(=O)(=O)c2cccs2)=C(N2CCN(c3cccc(C(F)(F)F)c3)CC2)C(=O)c2ccccc21,26,43*,3,0,10,70*
O=C1CS/C(=C\[N+](=O)[O-])N1c1ccccc1,18,31*,4,1,5,-1
CCOc1ccccc1N1CCN(C2=C(NS(=O)(=O)c3cccs3)C(=O)c3ccccc3C2=O)CC1,9,48*,12,1,-1,62*
O=C(O)c1cccc2c1-c1ccccc1/C2=N\Nc1ccccc1,29,38*,2,7,6,23
COc1cccc(C=NN(C)c2c([N+](=O)[O-])cc(C(F)(F)F)cc2[N+](=O)[O-])c1O,4,45*,9,2,0,49*
COc1cc(/C=C2/NC(=O)N(Cc3ccccc3F)C2=O)cc(OC)c1O,8,18,9,-9,6,·
O=S(=O)(Nc1cc(Cl)ccc1-n1cncn1)c1ccccc1Cl,14,-2,-2,-5,1,·
